Data taken from paper PMC4067939 (Bioorganic & medicinal chemistry, 2014).
“Also recorded” adds a separate entry of the source.

Experiments:
GGDPS [1] = target: T1, GGDPS (Homo sapiens, UniProt O95749); conditions: cited from earlier work
T1 sequence (O95749 1-300): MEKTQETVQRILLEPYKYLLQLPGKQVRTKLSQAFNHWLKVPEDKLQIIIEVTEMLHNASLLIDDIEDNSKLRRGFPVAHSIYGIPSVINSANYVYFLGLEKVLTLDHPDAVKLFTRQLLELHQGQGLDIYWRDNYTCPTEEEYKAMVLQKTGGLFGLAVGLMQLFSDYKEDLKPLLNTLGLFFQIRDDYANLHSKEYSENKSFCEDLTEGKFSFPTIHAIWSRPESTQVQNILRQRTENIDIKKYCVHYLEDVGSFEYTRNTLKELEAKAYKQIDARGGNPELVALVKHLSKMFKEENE

GGTase II [2] = target: T2, GGTase II (Rattus norvegicus, UniProt Q08602+Q08603); assay: GGTase II enzyme assay; assay type: biochemical; conditions: for inhibitory activity against GGTase II: at concentrations up to 1 mM
T2 sequence (Q08602 1-567): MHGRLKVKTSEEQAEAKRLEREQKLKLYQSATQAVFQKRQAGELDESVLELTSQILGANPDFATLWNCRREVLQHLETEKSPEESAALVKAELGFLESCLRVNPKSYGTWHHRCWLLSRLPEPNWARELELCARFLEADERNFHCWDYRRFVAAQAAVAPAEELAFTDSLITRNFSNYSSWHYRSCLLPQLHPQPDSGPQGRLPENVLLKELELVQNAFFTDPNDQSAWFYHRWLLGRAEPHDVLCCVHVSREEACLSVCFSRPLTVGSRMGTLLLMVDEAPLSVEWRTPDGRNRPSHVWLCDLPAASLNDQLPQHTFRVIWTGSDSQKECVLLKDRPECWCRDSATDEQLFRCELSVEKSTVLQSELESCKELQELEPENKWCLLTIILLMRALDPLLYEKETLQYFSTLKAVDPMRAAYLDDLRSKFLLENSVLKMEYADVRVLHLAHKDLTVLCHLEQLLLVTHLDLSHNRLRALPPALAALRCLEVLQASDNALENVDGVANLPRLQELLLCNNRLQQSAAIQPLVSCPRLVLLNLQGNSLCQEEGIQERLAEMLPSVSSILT
T2 sequence (Q08603 1-331): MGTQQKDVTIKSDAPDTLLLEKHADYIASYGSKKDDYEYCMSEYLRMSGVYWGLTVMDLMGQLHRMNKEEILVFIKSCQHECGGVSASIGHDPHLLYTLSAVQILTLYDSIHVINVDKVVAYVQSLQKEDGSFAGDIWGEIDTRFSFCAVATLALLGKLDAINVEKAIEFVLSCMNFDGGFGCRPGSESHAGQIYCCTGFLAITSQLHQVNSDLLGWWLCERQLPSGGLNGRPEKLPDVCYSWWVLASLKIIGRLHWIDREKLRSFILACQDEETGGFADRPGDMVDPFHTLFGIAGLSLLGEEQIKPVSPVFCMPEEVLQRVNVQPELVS
Procedure, shortened: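 Reaction mix: 30 nM recombinant GGTase II, 2 µM His-tagged Rab1A (E. coli-expressed, Ni-NTA purified) and 1 µM REP-2 in 50 mM sodium HEPES, 5 mM MgCl₂, 1 mM DTT, 1 mM NP-40, ±test compound. Started with 5 µM [³H]-GGPP, 20 min at 37 °C, stopped with 10% HCl/EtOH. P-81 filters were EtOH-washed and scintillation-counted. IC50 came from concentration-response curves.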

[3] = system: Rap1a geranylgeranylation in RPMI-8226 cells; assay: Immunoblot of unmodified Rap1a in RPMI-8226 cells; assay type: cell-based, human; conditions: 48 hours; for disruption of Rap1a geranylgeranylation (accumulation of unmodified Rap1a): 10 µM, Figure 3A; for concentration at which unmodified Rap1a is observed: tested at 0.1, 1, 10 µM
Procedure, shortened: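 Whole-cell lysates were made in RIPA buffer with protease/phosphatase inhibitors, BCA-normalised, and run on SDS-PAGE/PVDF immunoblot. The antibody recognises only unmodified Rap1a; β-tubulin was the loading control; detection was HRP/ECL. Gels represent two independent experiments.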

[4] = system: Rab6 geranylgeranylation in RPMI-8226 cells; assay type: cell-based, human; conditions: 10 µM, 48 hours, Figure 3A
Procedure, shortened: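 Triton X-114 lysis gave aqueous (cytosolic) and detergent (membrane) fractions. Equal protein (BCA) was run on SDS-PAGE and blotted to PVDF for Rab6 with HRP/ECL detection. Loading controls were β-tubulin (aqueous) and calnexin (detergent). Gels represent two independent experiments.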

GGDPS [5] = target: T1, GGDPS; assay: GGDPS enzyme assay; assay type: biochemical; conditions: in vitro enzyme assay
[6] = system: intracellular GGPP levels in RPMI-8226 cells; assay: Measurement of intracellular GGPP levels in RPMI-8226 cells; assay type: cell-based, human; conditions: 1 µM, 24 hours, Figure 4
Procedure, shortened: (§1)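 Isoprenoid pyrophosphates were extracted in butanol/75mM ammonium hydroxide/ethanol (1:1.25:2.75) and dried under nitrogen. FPP was coupled to fluorescent GCVLS by FTase and GGPP to GCVLL by GGTase I. Peptides were quantified by reversed-phase HPLC-fluorescence. Results are % untreated control, mean ± SD, n=2, unpaired two-tailed t-test.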

[7] = system: intracellular FPP levels in RPMI-8226 cells; assay: Measurement of intracellular FPP levels in RPMI-8226 cells; assay type: cell-based, human; conditions: 1 µM, 24 hours, Figure 4
Procedure, shortened: as §1

[8] = system: monoclonal protein trafficking in RPMI-8226 cells; assay: Monoclonal protein quantitation; assay type: cell-based, human; conditions: 10 µM, 48 hours, Figure 5
Procedure, shortened: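 Cells were lysed in RIPA with protease/phosphatase inhibitors and protein measured by BCA. Intracellular lambda light chain was quantified by human lambda light chain ELISA. Results are % untreated control, mean ± SD, n=3, unpaired two-tailed t-test (α 0.05).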

GGTase II [9] = target: T2, GGTase II; conditions: ref our prior studies; cited from earlier work
FTase = FTase (Rattus norvegicus, UniProt Q02293+Q04631); assay: FTase enzyme assay; assay type: biochemical
Procedure, shortened: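 Ran 1 h at 30 °C, then ice and acetonitrile/5% HCl stop. Centrifuged supernatant went to HPLC with fluorescence detection of prenylated peptide. IC50 came from concentration-response curves.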

Row | Compound | IC50 (GGTase II [2]) | inhibitory activity against GGTase II (GGTase II [2]) | disruption of Rap1a geranylgeranylation (accumulation of unmodified Rap1a) [3] | disruption of Rab6 geranylgeranylation (Rab6 in aqueous fraction) [4] | effect on intracellular lambda light chain levels [8] | other results
1 | 2E,6Z-farnesylbisphosphonate [Compound 22] | – | – | – | – | – | fold less potent GGDPS inhibitor than the 2E,6E-isomer (GGDPS [1]; farnesyl bisphosphonate isomers): approximately 6 fold
2 | CC(C)=CCC[C@@]1(C)O[C@@H]1Cn1cc(CC(P(=O)([O-])[O-])P(=O)([O-])[O-])nn1.[Na+].[Na+].[Na+].[Na+] (racemic) [Compound 12, Sodium (E)-(2-(1-((3-methyl-3-(4-methylpent-3-en-1-yl)oxiran-2-yl)methyl)-1H-1,2,3-triazol-4-yl)ethane-1,1-diyl)bis(phosphonate)] | > 1000 µM | neither of the individual olefin isomers (11 or 19) nor the related epoxides (12 or 20) displayed inhibitory activity | neither of the epoxide derivatives (12 and 20) displayed activity in this assay | neither of the epoxide derivatives (12 and 20) displayed activity in this assay | – | –
3 | CC(C)=CCC[C@]1(C)O[C@@H]1Cn1cc(CC(P(=O)([O-])[O-])P(=O)([O-])[O-])nn1.[Na+].[Na+].[Na+].[Na+] (racemic) [Compound 20, Sodium (Z)-(2-(1-((3-methyl-3-(4-methylpent-3-en-1-yl)oxiran-2-yl)methyl)-1H-1,2,3-triazol-4-yl)ethane-1,1-diyl)bis(phosphonate)] | > 1000 µM | neither of the individual olefin isomers (11 or 19) nor the related epoxides (12 or 20) displayed inhibitory activity | neither of the epoxide derivatives (12 and 20) displayed activity in this assay | neither of the epoxide derivatives (12 and 20) displayed activity in this assay | – | GGDPS activity, comparison in words (GGDPS [5]): reduces the activity against GGDPS to a level comparable to the geranyl triazole
4 | CC(C)=CCCC(C)=CCn1cc(CC(P(=O)([O-])[O-])P(=O)([O-])[O-])nn1.[Na+].[Na+].[Na+].[Na+] [Compound 1] | > 1000 µM | – | A similar pattern was displayed | A similar pattern was displayed | induces an accumulation of intracellular lambda light chain equivalent to that induced by the positive control DGBP | effect on intracellular GGPP levels [6]: decreased GGPP levels; effect on intracellular FPP levels [7]: increased FPP levels; inhibition of GGTase II (GGTase II [9]): does not inhibit GGTase II
5 | CC(C)=CCC/C(C)=C/Cn1cc(CC(P(=O)([O-])[O-])P(=O)([O-])[O-])nn1.[Na+].[Na+].[Na+].[Na+] [Compound 11, Sodium (E)-(2-(1-(3,7-dimethylocta-2,6-dien-1-yl)-1H-1,2,3-triazol-4-yl)ethane-1,1-diyl)bis(phosphonate)] | > 1000 µM | neither of the individual olefin isomers (11 or 19) nor the related epoxides (12 or 20) displayed inhibitory activity | only weakly disrupted Rap1a geranylgeranylation | – | has no effect on intracellular light chain levels | IC50 (FTase): > 500 µM; disruption of Rap1a geranylgeranylation at 10 µM ([3]; Figure 3B): only weakly disrupted Rap1a geranylgeranylation
6 | CC(C)=CCC/C(C)=C\Cn1cc(CC(P(=O)([O-])[O-])P(=O)([O-])[O-])nn1.[Na+].[Na+].[Na+].[Na+] [Compound 19, Sodium (Z)-(2-(1-(3,7-dimethylocta-2,6-dien-1-yl)-1H-1,2,3-triazol-4-yl)ethane-1,1-diyl)bis(phosphonate)] | > 1000 µM | neither of the individual olefin isomers (11 or 19) nor the related epoxides (12 or 20) displayed inhibitory activity | effectively disrupted both Rap1a and Rab6 geranylation | effectively disrupted both Rap1a and Rab6 geranylation | This activity is a consequence of the neryl triazole 19; also recorded: disrupts monoclonal protein trafficking | GGDPS activity, comparison in words (GGDPS [5]): slightly less potent; concentration at which unmodified Rap1a is observed ([3]; Figure 3B): 1 µM; effect on intracellular GGPP levels [6]: even more potently decreased GGPP levels; also recorded: depletes cells of GGPP; effect on intracellular FPP levels [7]: increased FPP levels; also recorded: increases intracellular FPP levels
7 | CC(C)=CCC/C(C)=C/CC/C(C)=C/CC(P(=O)(O)O)P(=O)(O)O [Compound 21, 2E,6E-farnesyl bisphosphonate] | – | – | – | – | – | fold more potent than the 2E,6Z-isomer 22 (GGDPS [1]; ref earlier studies): about 6 fold
8 | CC(C)=CCC/C(C)=C/CC(C/C=C(\C)CCC=C(C)C)(P(=O)(O)O)P(=O)(O)O [DGBP, digeranyl bisphosphonate, reference compound] | – | – | accumulation of unmodified Rap1a and Rab6 | accumulation of unmodified Rap1a and Rab6 | accumulation of intracellular lambda light chain | concentration at which unmodified Rap1a is observed ([3]; Figure 3B): 10 µM; mode of GGDPS inhibition (GGDPS [1]): competitive with respect to FPP as opposed to IPP
9 | CC(C)=CCC/C(C)=C\CC(C/C=C(/C)CCC=C(C)C)(P(=O)(O)O)P(=O)(O)O [dineryl bisphosphonate] | – | – | – | – | – | fold less potent GGDPS inhibitor than DGBP (GGDPS [1]): approximately 14 fold
10 | CC(C)=CCCC(C)=CCC(P(=O)(O)O)P(=O)(O)O [geranyl bisphosphonate] | – | – | – | – | – | potency relative to the corresponding neryl bisphosphonate (GGDPS [1]; monoalkyl series): at least one order of magnitude more potent
11 | CC(C)=CCCC(C)=CCC(CC=C(C)CCC=C(C)C)(P(=O)(O)O)P(=O)(O)O [geranyl/neryl] | – | – | – | – | – | fold less potent GGDPS inhibitor than DGBP (GGDPS [1]): approximately 14 fold
